Test [1] deals with MCF7. Kind of test: Cytotoxicity against human MCF7 cells assessed as growth inhibition at 10^-5 M after 72 hrs by MTT assay relative to control. The class given is functional. To be noted: MCF7, 72 h, read-out: GI. On the technique in general: Tetrazolium dyes change colour on reduction, which living cells bring about.
The subject of test [2] is MDA-MB-231. Kind of test: Cytotoxicity against human MDA-MB-231 cells assessed as growth inhibition at 10^-5 M after 72 hrs by MTT assay relative to control. To be noted: MDA-MB-231, 72 h, read-out: GI. In kind it is functional.
Test [3] concerns A549. Kind of test: Cytotoxicity against human A549 cells assessed as growth inhibition at 10^-5 M after 72 hrs by MTT assay relative to control. The class given is functional. As to conditions: A549, 72 h, read-out: GI.
Test [4] in a line: Cytotoxicity against human HCT116 cells assessed as growth inhibition at 10^-5 M after 72 hrs by MTT assay relative to control. The class given is functional. As to conditions: HCT-116, 72 h, read-out: GI.
The subject of test [5] is HeLa. Kind of test: Cytotoxicity against human HeLa cells assessed as growth inhibition at 10^-5 M after 72 hrs by MTT assay relative to control. In kind it is functional. As to conditions: read-out: GI.
The subject of test [6] is A549. Kind of test: Cytotoxicity against human A549 cells assessed as growth inhibition after 72 hrs by MTT assay. In kind it is functional, cell-based. To be noted: A549, 72 h. The procedure, abridged:
(§1)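 MTT viability assay. Cells were seeded at 5000 per well, incubated overnight, then exposed to compound at a range of concentrations for 72 h. MTT was added from a 5 mg/mL stock for 4 h, and absorbance was read at 570 nm. IC50 (50% viability inhibition) was calculated by the logit method. Each concentration was run at least three times.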

For test [7], the system named is MDA-MB-231. Kind of test: Cytotoxicity against human MDA-MB-231 cells assessed as growth inhibition after 72 hrs by MTT assay. In kind it is functional, cell-based. To be noted: MDA-MB-231, 72 h. The procedure, abridged:
as §1

Test [8] is described as follows: Cytotoxicity against human HCT116 cells assessed as growth inhibition after 72 hrs by MTT assay. The class given is functional, cell-based. To be noted: HCT-116, 72 h. The gist of the method:
as §1

Turning to `COc1cc2ccc(=O)oc2cc1O` [SCOPOLETIN], the inhibition of growth at 10 µM in test [1] came to 2.63%; in test [2] it was 8.47%; in test [3], 4.23%; in test [4], 1.36%; in test [5], 0.98%. Moreover, the IC50 in test [6], in test [7] and in test [8] was above 30000 nM in each case.
In the case of `COc1cc2cc(NC(=O)/C=C/c3ccc(F)cc3)c(=O)oc2cc1O`, the inhibition of growth at 10 µM in test [1] is 58.4%; in test [2], 69.2%; in test [3], 85.6%; in test [4] it was 54.2%; in test [5] it was 67.1%. Also, the IC50 was found to be 612 nM in test [6], 2350 nM in test [7] and 5540 nM in test [8].
Consider `COc1ccc(/C=C/C(=O)Nc2cc3cc(OC)c(O)cc3oc2=O)cc1`, for which the inhibition of growth at 10 µM in test [1] was determined as 44.8%; in test [2], 61.4%; in test [3] it was 88.6%; in test [4] it was 75.7%; in test [5], 60.9%. Besides, the half-inhibitory concentration (IC50) was determined as 649 nM in test [6], 578 nM in test [7] and 505 nM in test [8].
As to `COc1cc2cc(NC(=O)/C=C/c3ccccc3)c(=O)oc2cc1O`, the inhibition of growth at 10 µM in test [1] came out at 6.06%; in test [2] it was 44.5%; in test [3], 65.7%; in test [4], 60.3%; in test [5], 58.3%. Moreover, the IC50 in test [6] worked out at 2180 nM; in test [7], 369 nM; in test [8] it was 1150 nM.

In general, IC50 refers to the point on the concentration scale where inhibition reaches its midpoint.

Values taken from ChEMBL document CHEMBL3407428, “Synthesis, in vitro and in vivo antitumor activity of scopoletin-cinnamic acid hybrids” (Eur J Med Chem, 2015).
